Here are results for 1 molecule from ChEMBL document CHEMBL4152210, “Design, synthesis, anti-lung cancer activity, and chemosensitization of tumor-selective MCACs based on ROS-mediated JNK pathway activation and NF-κB pathway inhibition” (Eur J Med Chem, 2018).

The source made the active and inactive calls. The calls are words filed in the database; no cut-off is given here.

In data set [1] the test system is A549. Put plainly: Cytotoxicity against human A549 cells assessed as reduction in cell viability after 72 hrs by MTT assay. Type of data set: functional, cell-based. Particulars: A549, 72 h. In short, it runs like this: (§1)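 Cells in RPMI 1640 with 10% heat-inactivated FBS and penicillin/streptomycin at 37 °C, 5% CO2. Seeded at 4000 per well, adhered overnight, then exposed to graded compound concentrations in triplicate wells for 72 h. MTT (5 mg/mL stock) added for 4 h, dissolved in DMSO, A490 read. IC50 is the concentration reducing viability by 50% versus untreated control.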
(In general: Formazan colour is commonly taken as a measure of viable cells.)

The test system of data set [2] is NCI-H1650. Put plainly: Cytotoxicity against human NCI-H1650 cells assessed as reduction in cell viability after 72 hrs by MTT assay. Type of data set: functional, cell-based. Conditions: NCI-H1650, 72 h. In short, it runs like this:
as §1

Data set [3] deals with L02. Description: Cytotoxicity against human HL7702 cells assessed as reduction in cell viability after 72 hrs by MTT assay. In kind it is cell-based. Particulars: L02, 72 h. The essentials:
as §1

Data set [4] in a line: Selectivity index, ratio of IC50 for human HL7702 cells to IC50 for human H460 cells. In kind it is toxicity. In short, it runs like this:
(§2)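 Selectivity index taken as the logarithm of the ratio of the HL7702 IC50 to the cancer-line IC50. […] Not calculated when an IC50 was lacking.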

A short description of data set [5]: Selectivity index, ratio of IC50 for human HL7702 cells to IC50 for human NCI-H1650 cells. In kind it is toxicity. In short, it runs like this:
as §2

Data set [6] is described as follows: Selectivity index, ratio of IC50 for human HL7702 cells to IC50 for human NCI-H1975 cells. In kind it is toxicity. The essentials: as §2
The test system of data set [7] is A549. Description: Induction of apoptosis in human A549 cells after 24 hrs by Annexin V-FITC/propidium iodide staining based flow cytometric analysis. In kind it is functional, cell-based. The essentials:
(§3)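 A549 treated 24 h at 1, 5 or 10 µM, with BMS345541 20 µM as control. Inhibitor arms pretreated 1 h with NAC (5 mM) or SP600125 (10 µM) before 10 µM. Cells harvested with EDTA-free trypsin, stained with FITC Annexin V and PI for 15 min at room temperature in the dark, analysed by flow cytometry.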
Background: A flow cytometer gives signals particle by particle.

For data set [8], the system named is A549. Description: Induction of apoptosis in human A549 cells assessed as increase in PARP level after 24 hrs by Western blot analysis. In kind it is functional, cell-based. In short, it runs like this:
(§4)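 A549 treated at 1, 5 or 10 µM, or with BMS345541 (20 µM), for 24 h. Cleaved PARP and Bax detected by western blot (10% SDS-PAGE, PVDF, 5% milk block, HRP secondary).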
(In general: Immunoblotting shows a protein as a band on a membrane.)

The test system of data set [9] is A549. Description: Induction of apoptosis in human A549 cells assessed as increase in caspase-3 level after 24 hrs by Western blot analysis. Type of data set: functional, cell-based.
For data set [10], the system named is A549. Description: Induction of apoptosis in human A549 cells assessed as increase in Bax level at 1 to 10 uM after 24 hrs by Western blot analysis. Type of data set: functional, cell-based. The essentials: as §4
Data set [11] has as its target T1, Mitogen-activated protein kinase 8/9 (Homo sapiens) (UniProt P45983+P45984). Put plainly: Induction of JNK 1/2 phosphorylatyion in human A549 cells after 6 hrs by Western blot analysis. Type of data set: cell-based. In short, it runs like this: (§5)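 A549 exposed at 10 µM for varying times, or at various concentrations for 6 h. Inhibition arms pretreated 1 h with SP600125 (10 µM) or NAC (5 mM) before 10 µM for 6 h. Lysates run on 10% SDS-PAGE and transferred to PVDF. p-JNK probed, GAPDH as loading control.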

The target of data set [12] is T1, Mitogen-activated protein kinase 8/9 (Homo sapiens). Description: Induction of JNK 1/2 phosphorylatyion in human A549 cells at 10 uM pretreated with 5 mM NAC for 1 hr followed by compound addition and measured after 6 hrs by Western blot analysis. In kind it is cell-based. The essentials: as §5
In data set [13] the target is T2, Inhibitor of nuclear factor kappa-B kinase subunit beta (Homo sapiens) (UniProt O14920).
T2 sequence (whole entry): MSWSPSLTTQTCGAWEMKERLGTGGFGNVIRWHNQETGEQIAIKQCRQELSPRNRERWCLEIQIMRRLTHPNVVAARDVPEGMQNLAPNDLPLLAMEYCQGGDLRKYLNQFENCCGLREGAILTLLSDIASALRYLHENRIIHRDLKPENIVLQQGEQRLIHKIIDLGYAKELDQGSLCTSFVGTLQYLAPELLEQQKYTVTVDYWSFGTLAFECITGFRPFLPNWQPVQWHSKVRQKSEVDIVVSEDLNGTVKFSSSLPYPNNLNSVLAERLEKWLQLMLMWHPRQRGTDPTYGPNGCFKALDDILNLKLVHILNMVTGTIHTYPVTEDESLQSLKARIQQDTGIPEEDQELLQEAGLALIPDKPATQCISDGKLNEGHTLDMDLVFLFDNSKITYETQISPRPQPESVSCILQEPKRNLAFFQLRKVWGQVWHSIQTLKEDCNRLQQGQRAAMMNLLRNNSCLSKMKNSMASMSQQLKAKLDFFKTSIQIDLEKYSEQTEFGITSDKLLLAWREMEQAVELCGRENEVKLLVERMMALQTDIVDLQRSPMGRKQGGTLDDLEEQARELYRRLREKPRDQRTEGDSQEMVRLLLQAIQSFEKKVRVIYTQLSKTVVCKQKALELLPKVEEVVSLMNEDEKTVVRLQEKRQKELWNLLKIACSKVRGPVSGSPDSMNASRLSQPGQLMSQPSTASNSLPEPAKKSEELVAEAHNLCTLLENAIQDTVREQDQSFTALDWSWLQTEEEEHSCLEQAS
Put plainly: Inhibition of cisplatin-induced IKK-beta phosphorylation in human A549 cells at 1 to 10 uM preincubated for 1 hr followed by cisplatin addition and measured after 24 hrs by Western blot analysis. In kind it is cell-based. In short, it runs like this: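 A549 pretreated 1 h at 1, 5 or 10 µM, or with BMS345541 (20 µM), then exposed to cisplatin (20/3 µM) for 24 h. p-IKKβ assessed by western blot.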

For data set [14], the system named is A549. Description: Chemosensitization activity in human A549 cells assessed as inhibition of clonogenic growth at 1 uM in presence of 0.74 uM cisplatin incubated for 2 days followed by replacement of growth media and measured after 8 days by crystal violet staining-based assay relative to control. In kind it is functional. The essentials:
(§6)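 A549 seeded at 1000 cells per well in 6-well plates, exposed to drug alone or combined with cisplatin or 5-Fu over a concentration series. Drug-containing medium replaced after 2 days. After a further 8 days, fixed with 1% methanol/1% formaldehyde and stained with 0.5% crystal violet. Percent inhibition at each concentration calculated relative to control.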

For data set [15], the system named is A549. Put plainly: Chemosensitization activity in human A549 cells assessed as inhibition of clonogenic growth at 0.25 uM in presence of 9 uM cisplatin incubated for 2 days followed by replacement of growth media and measured after 8 days by crystal violet staining-based assay relative to control. Type of data set: functional. In short, it runs like this:
as §6

For data set [16], the system named is A549. Description: Anticlonogenic activity against human A549 cells assessed as inhibition of clonogenic growth at 0.25 uM incubated for 2 days followed by replacement of growth media and measured after 8 days by crystal violet staining-based assay relative to control. Type of data set: functional. The essentials: as §6
Data set [17] deals with A549. Put plainly: Induction of apoptosis in human A549 cells at 10 uM preincubated with NAC for 1 hr followed by compound addition and measured after 24 hrs by Annexin V-FITC/propidium iodide staining based flow cytometric analysis. Type of data set: functional, cell-based. The essentials:
as §3

T1 sequence (P45983 whole entry, looked up): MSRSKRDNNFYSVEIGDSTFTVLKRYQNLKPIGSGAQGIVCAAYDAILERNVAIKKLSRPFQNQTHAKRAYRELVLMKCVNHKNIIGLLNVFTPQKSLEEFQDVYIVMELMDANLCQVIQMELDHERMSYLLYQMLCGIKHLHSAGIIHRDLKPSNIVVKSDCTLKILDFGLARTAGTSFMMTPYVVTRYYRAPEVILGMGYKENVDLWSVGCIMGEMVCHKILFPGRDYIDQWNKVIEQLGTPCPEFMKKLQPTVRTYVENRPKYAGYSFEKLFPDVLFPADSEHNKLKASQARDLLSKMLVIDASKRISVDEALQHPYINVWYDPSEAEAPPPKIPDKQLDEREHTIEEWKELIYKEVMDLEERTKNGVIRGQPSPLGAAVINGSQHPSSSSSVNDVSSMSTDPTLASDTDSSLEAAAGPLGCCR
T1 sequence (P45984 whole entry, looked up): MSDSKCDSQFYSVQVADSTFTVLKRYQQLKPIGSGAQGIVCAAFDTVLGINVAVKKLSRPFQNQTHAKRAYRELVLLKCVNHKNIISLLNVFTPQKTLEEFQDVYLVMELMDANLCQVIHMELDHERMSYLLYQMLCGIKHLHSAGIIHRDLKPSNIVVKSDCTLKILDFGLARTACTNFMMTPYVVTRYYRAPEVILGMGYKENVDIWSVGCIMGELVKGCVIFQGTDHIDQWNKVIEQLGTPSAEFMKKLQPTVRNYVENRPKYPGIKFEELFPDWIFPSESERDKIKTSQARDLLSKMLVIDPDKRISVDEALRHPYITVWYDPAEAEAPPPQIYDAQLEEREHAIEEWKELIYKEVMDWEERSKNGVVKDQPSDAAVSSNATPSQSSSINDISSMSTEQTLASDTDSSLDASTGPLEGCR

Take `COc1cc(/C=C2\CN(C)C/C(=C\c3cc(OC)c(OC)c(OC)c3)C2=O)cc(OC)c1OC`: the half-inhibitory concentration (IC50) in data set [1] is 1700 nM; in data set [2] it was 1500 nM; in data set [3], 26400 nM. Also, the “log(RatioIC50)” value in data set [4] was 1.42; in data set [5], 1.25; in [6] it was 1.42. The Activity result in [7], in data set [8], in data set [9] and in data set [11] was “Dose-dependent effect” in each case. For the same molecule, the outcome in data set [10] was Active. The outcome in [12] and in data set [17] was inactive. Also, the inhibition entry in data set [13] is “Active”. Further, the “inhibition (INH)” value in data set [14] is recorded as 97%; in data set [15] it was 99%. Further, the inhibition at 0.25 µM in data set [16] was 2 to 11%.

For orientation: IC50 means the concentration that inhibits the measured activity by half. A word on the inhibition: it is the percentage by which the read-out fell short of the control.
